GSH fluor = compound fluoresces at 488/530 nm on GSH beads. GSH beads flow cytometry, compound fluorescence 488/530 nm; stronger effect = higher value. fluorescence (KMESF) at 10 µM. hit rate 0.25% among 190,000; in the data active = fluorescence above about 89;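 also: glutathione beads carrying GST-tagged Bcl family fusion proteins plus one bare bead set; values are compound well signal with DMSO vehicle wells as background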
ABCB1 inh = inhibitors of human ABCB1 transporter, ABCG2 counter-screen; inhibition, % at 6.6 µM; AID 1326; P08183; CCRF-Adr cells, JC-1 efflux, flow cytometry; hit rate 0.067% among 190,000; in the data active = inhibition above about 40%;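 also: 0% = vehicle and 100% = reference inhibitor; higher value means more JC-1 retained so stronger ABCB1 efflux block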
L major viab = inhibitors of Leishmania major promastigote growth; Leishmania major promastigotes, resazurin fluorescence viability; inhibition, % at 10 µM; hit rate 9% among 200,000;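 also: promastigotes grown with compound for 44 hours at 28 °C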
ABCG2 block = blocks JC-1 efflux by human ABCG2 transporter; Q9UNQ0; IgMXP3 cells, flow cytometry; inhibition, % at 6.6 µM; hit rate 0.1% among 190,000;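 active = inhibition above 80%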;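 also: 0% = DMSO and 100% = nicardipine control wells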
Target sequence (Q9UNQ0 whole entry, looked up): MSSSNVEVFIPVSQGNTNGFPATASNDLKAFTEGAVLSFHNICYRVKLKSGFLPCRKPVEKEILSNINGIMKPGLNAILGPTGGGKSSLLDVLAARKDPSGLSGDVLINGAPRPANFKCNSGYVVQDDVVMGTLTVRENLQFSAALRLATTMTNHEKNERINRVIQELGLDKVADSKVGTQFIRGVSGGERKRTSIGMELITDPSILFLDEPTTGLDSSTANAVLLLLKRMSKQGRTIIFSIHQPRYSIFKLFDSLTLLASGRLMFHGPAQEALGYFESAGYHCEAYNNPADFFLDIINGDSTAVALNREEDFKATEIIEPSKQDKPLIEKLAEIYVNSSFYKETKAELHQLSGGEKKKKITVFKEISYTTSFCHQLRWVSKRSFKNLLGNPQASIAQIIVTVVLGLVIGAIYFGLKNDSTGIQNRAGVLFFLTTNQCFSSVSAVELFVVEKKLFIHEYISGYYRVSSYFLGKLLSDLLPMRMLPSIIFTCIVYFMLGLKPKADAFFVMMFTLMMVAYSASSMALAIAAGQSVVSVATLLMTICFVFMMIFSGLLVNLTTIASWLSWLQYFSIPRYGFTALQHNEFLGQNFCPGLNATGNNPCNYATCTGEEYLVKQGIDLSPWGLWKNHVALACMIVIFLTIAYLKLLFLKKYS
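System: two drug-resistant human cell lines, ABCG2 and ABCB1; controls: nicardipine high and DMSO low controls; times: 10 min exposure at 25 °C with rotation, no wash; detection: flow cytometry of retained JC-1 fluorescence; read-out basis: percent efflux inhibition, scaled nicardipine 100% to DMSO 0%; doses: one concentration, 6.6 µM final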
Avidin fluor = avidin bead compound fluorescence profile; Avidin beads, compound fluorescence 488/530 nm, flow cytometry; stronger effect = higher value; fluorescence (KMESF) at 10 µM; hit rate 0.38% among 220,000; in the data active = fluorescence above about 47
PKD1 inh = blocks activity of human protein kinase D1. PKD1 kinase fluorescence polarization assay. inhibition, % (concentration not given with the values). hit rate 0.056% among 200,000. Q15139. AID 797
* marks the source's active call; other numbers are inactive results; . = not tested or not shown. The sample as a whole holds a higher share of hits than the screen did. Rule as the data show it, unless noted: active = inhibition above about 50%; inactive = the rest.

SMILES | GSH fluor | ABCB1 inh | L major viab | ABCG2 block | Avidin fluor | PKD1 inh
COc1ccc(C(=O)C2CCCN(C(=O)COc3ccc(C(C)=O)cc3)C2)cc1F (centres undefined) | 11 | 0 | 7 | 2 | 8 | -4
NC(=O)CC(NC(=O)Cc1cccc2ccccc12)c1ccc(NCc2ccc(F)c(F)c2)c([N+](=O)[O-])c1 (centres undefined) | . | . | . | . | 10 | .
CC1CC(C)CN(C(=O)/C=C/c2ccc([N+](=O)[O-])s2)C1 (centres undefined) | 15 | 0 | 98* | 1 | . | -3
COc1ccc(COc2ccccc2C(=O)Nc2ccccn2)cc1[N+](=O)[O-] | 2 | 1 | 62* | 40 | 11 | -11
Cn1c(=O)oc2cc(S(=O)(=O)NCCC(=O)N3CC=C(c4ccccc4)CC3)ccc21 | 26 | 1 | 6 | 5 | 6 | 10
CCN(CC)S(=O)(=O)c1ccc2[nH]cc(C(=O)NCCC3=CCCCC3)c(=O)c2c1 | 25 | -1 | 81* | -1 | 30 | 4
Cc1cc(-n2ccnc2)n2c(nc3ccccc32)c1C#N | 33 | 1 | 10 | 21 | 11 | -3
CC(C)NC(=O)CCCc1c[nH]c2ccccc12 | 8 | 0 | -6 | 2 | 58* | -1
COc1ccccc1NC(=O)Cn1nnc(-c2ccccc2NC(=O)c2cc3ccccc3oc2=O)n1 | 11 | 0 | 101* | 0 | 25 | -7
Cc1ccc(S(=O)(=O)NNC(=O)c2sc(=S)n(C)c2C)cc1 | 19 | -1 | -1 | -2 | 8 | -2
CC1=C(C(=O)OC(C)C)C(c2ccc(C)o2)C(C(=O)OC(C)C)=C(C)N1 | . | . | . | . | 7 | .
c1cncc(C(c2nnnn2C2CCCC2)N2CCN(Cc3ccc4c(c3)OCO4)CC2)c1 (centres undefined) | 17 | 1 | 91* | 2 | 7 | 0
Cc1sc(NC(=O)c2ccco2)c(C(c2cccnc2)N2CCCC2)c1C (centres undefined) | 19 | 1 | 99* | 1 | 26 | 1
O=[N+]([O-])c1ccc(N2CCSCC2)cc1 | 9 | 0 | -6 | 0 | 8 | 2
COC(=O)C1=C(N)OC2=C(C(=O)CC(C)(C)C2)C1c1cccnc1 (centres undefined) | 57 | 0 | 50* | 0 | 7 | 9
COc1cccc(C=Nc2ccccc2C(=O)Nc2ccccc2)c1O | 5 | 1 | 52* | -4 | 12 | -2
CC1CCN(c2nc(N3CCCCC3)nc(N3CCCCC3)n2)CC1 | 10 | 1 | 8 | 3 | 2 | 0
O=C(N/N=C/c1ccc(-c2cccc(C(F)(F)F)c2)o1)c1ccccc1O | 19 | -2 | 98* | -9 | 9 | -1
C#CCOc1ccc(/C=C2\SC(=S)N(Cc3cccnc3)C2=O)cc1 | 10 | . | 1 | -4 | 5 | -12
CC(C)c1ccc(NC(=S)NNC(=O)c2cccs2)cc1 | 11 | 1 | -8 | 5 | 9 | -3
COc1ccc(OC)c(N=C(C)C2=C(O)COC2=O)c1 | 17 | -1 | -9 | 1 | 20 | -5
CN1CCN(c2ccc(NC(=O)COc3ccccc3Cl)cc2)CC1 | 34 | 0 | 100* | 1 | 16 | 3
O=C(CC1C(=O)N(c2ccccc2)C(=S)N1c1ccccc1)c1ccc(Br)cc1 (centres undefined) | 10 | 0 | 51* | -3 | 6 | -2
O=C(CN1CCCCCCC1)N/N=C/c1ccccc1F | 14 | 0 | 52* | 2 | 15 | -7
CC(C)(C)[C@H]1C=C(C(=O)Nc2ccccc2)O[C@@H](OCc2ccc(CO)cc2)C1 | 17 | 1 | 41 | 13 | 6 | 0
SMILES | GSH fluor | ABCB1 inh | L major viab | ABCG2 block | Avidin fluor | PKD1 inh
Cc1cc(OC2CCCCC2)nc(NCc2ccccc2)n1 | . | . | . | . | 9 | .
CN(C)CCC(=O)c1ccc(F)cc1 | . | . | . | . | 16 | .
COc1ccc(S(=O)(=O)N2CCCCCC2)cc1NC(=O)Cc1ccccc1 | 8 | 1 | 6 | 28 | 48* | -1
O=C(CCN1CCCCC1)NNC(=S)NC(=O)c1ccc(Br)cc1 | 14 | 1 | 75* | 1 | 44 | -6
Cc1ccc2cccc(OCC(=O)Nc3ccc4c(c3)OCO4)c2n1 | 17 | 1 | 3 | 9 | 10 | 0
COc1cc(C)c(Br)cc1S(=O)(=O)NCCCN1CCOCC1 | 11 | 0 | 75* | 5 | 3 | 1
Cc1cccc2cc(CN(Cc3ccco3)C(=O)NC3CCCCC3)c(=O)[nH]c12 | 23 | 3 | -12 | 5 | 39 | -4
Cc1cc2nc(CSc3ccccc3)cc(=O)n2[nH]1 | 16 | 0 | -5 | 3 | 9 | -1
COc1cc(NC(=O)COc2ccc(-n3ccnc3)cc2)cc(OC)c1 | 10 | 1 | 15 | 4 | 14 | 5
COc1cc2cc(CN(CCc3cccc(C)c3)C(=S)NCCCN(C)C)c(=O)[nH]c2cc1OC | 15 | 0 | 52* | 1 | 17 | -16
O=[N+]([O-])c1ccc(Nc2ccccc2)nc1 | 11 | . | 56* | 8 | 15 | 8
CC(C)C(=O)N1CCC(CN=Cc2c(O)n(C3CCCCC3)c(=O)n(C3CCCCC3)c2=O)CC1 | 32 | -3 | 100* | -4 | 6 | -8
CCOC(=O)C1CCCN(CC(O)COc2ccc(OC)cc2C(C)(C)C)C1 (centres undefined) | 29 | 2 | 40 | 4 | 12 | 6
O=C(Nc1ccccc1)N1CCCCC1c1cccnc1 (centres undefined) | 32 | -1 | 77* | -3 | 11 | 0
COc1ccc(NCN2C(=O)C3C4C=CC(C4)C3C2=O)cc1 (centres undefined) | 10 | 0 | 9 | 0 | 13 | 2
Cc1occc1C(=O)N/N=C/C1=C(N2CCOCC2)C(=C\c2ccc(Cl)cc2Cl)/CC1 | 5 | -1 | 93* | -14 | 11 | -2
CCN(CC)C(=O)C(=O)N/N=C/c1ccc(C(=O)OC)cc1 | 14 | 0 | 27 | 2 | 14 | -2
CCc1nnc(NC(=O)CN2CCN(c3nc(-c4ccccc4)cs3)CC2)s1 | 19 | 0 | 5 | 0 | 47* | 15
C/C(=N/NC(=O)c1ccc(Br)o1)c1cccc(NC(=O)c2ccc(C)o2)c1 | 16 | 0 | 92* | -1 | 8 | -5
Cc1cc(C)nc(SCC(=O)Nc2ncccn2)n1 | 11 | 0 | -5 | 1 | 2 | -5
CCn1ccc(C(=O)Nc2c(C)nn(Cc3c(F)c(F)c(F)c(F)c3F)c2C)n1 | 13 | 1 | -6 | -1 | 3 | 1
N#CC1=C(N)NC(SCC(=O)c2ccccc2)=C(C#N)C12CCCC2 | 23 | -9 | 19 | -21 | 12 | -9
COc1ccc2c(c1)c1nnc(SCC(=O)N3CCCCC3C)nc1n2C (centres undefined) | 29 | 1 | 85* | 3 | 7 | -6
CCOc1cc(C(c2c(C)[nH][nH]c2=O)c2c(C)[nH][nH]c2=O)ccc1OCc1ccc([N+](=O)[O-])cc1 | 27 | 0 | 100* | 0 | 4 | -1

Screening data as filed in PubChem BioAssay.
